Laboratory results taken from ChEMBL document CHEMBL3616374, “Structure-Activity Relationship Studies of Orally Active Antimalarial 2,4-Diamino-thienopyrimidines” (J Med Chem, 2015).
Converted amounts (≈) assume the structure as drawn.

Assays:
Plasmodium falciparum [1] = assay: Antiplasmodial activity against multidrug-sensitive Plasmodium falciparum NF54 by [3H]-hypoxanthine incorporation assay; assay type: functional, organism-based
Procedure, shortened: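 IC50 against P. falciparum NF54 was run with chloroquine and artesunate as reference drugs in every experiment. Values are the mean of at least 2 independent experiments.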

[2] = Metabolic stability of the compound in human liver microsomes at 0.1 uM after 30 mins by LC-MS/MS analysis; assay type: ADME; conditions: read-out: Stability
Procedure, shortened: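 A one-point microsomal stability assay was used, expressed as the percentage of parent compound remaining after 30 min incubation.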

[3] = Solubility of the compound in 0.01 M HCl at pH 2; assay type: physicochemical
Procedure, shortened: (§1)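 Solubility was measured by a scaled-down shake flask method.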

[4] = Solubility of the compound in phosphate buffer at pH 6.5; assay type: physicochemical; procedure, shortened: as §1
Plasmodium falciparum [5] = assay: Antiplasmodial activity against multidrug-resistant Plasmodium falciparum K1 by [3H]-hypoxanthine incorporation assay; assay type: functional, organism-based
Procedure, shortened: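 In vitro IC50 against the multidrug-resistant K1 strain of P. falciparum. Chloroquine and artesunate were run as reference drugs in every experiment. Values are means of ≥2 independent experiments.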

[6] = Intrinsic clearance in human liver microsomes assessed per mg of protein at 0.1 uM by LC-MS/MS analysis; assay type: ADME; conditions: read-out: CLH
[7] = target: Voltage-gated inwardly rectifying potassium channel KCNH2 (Homo sapiens, UniProt Q12809); assay: Inhibition of human ERG expressed in CHO cells by patch clamp electrophysiology assay; assay type: cell-based
Voltage-gated inwardly rectifying potassium channel KCNH2, sequence (Q12809 whole entry): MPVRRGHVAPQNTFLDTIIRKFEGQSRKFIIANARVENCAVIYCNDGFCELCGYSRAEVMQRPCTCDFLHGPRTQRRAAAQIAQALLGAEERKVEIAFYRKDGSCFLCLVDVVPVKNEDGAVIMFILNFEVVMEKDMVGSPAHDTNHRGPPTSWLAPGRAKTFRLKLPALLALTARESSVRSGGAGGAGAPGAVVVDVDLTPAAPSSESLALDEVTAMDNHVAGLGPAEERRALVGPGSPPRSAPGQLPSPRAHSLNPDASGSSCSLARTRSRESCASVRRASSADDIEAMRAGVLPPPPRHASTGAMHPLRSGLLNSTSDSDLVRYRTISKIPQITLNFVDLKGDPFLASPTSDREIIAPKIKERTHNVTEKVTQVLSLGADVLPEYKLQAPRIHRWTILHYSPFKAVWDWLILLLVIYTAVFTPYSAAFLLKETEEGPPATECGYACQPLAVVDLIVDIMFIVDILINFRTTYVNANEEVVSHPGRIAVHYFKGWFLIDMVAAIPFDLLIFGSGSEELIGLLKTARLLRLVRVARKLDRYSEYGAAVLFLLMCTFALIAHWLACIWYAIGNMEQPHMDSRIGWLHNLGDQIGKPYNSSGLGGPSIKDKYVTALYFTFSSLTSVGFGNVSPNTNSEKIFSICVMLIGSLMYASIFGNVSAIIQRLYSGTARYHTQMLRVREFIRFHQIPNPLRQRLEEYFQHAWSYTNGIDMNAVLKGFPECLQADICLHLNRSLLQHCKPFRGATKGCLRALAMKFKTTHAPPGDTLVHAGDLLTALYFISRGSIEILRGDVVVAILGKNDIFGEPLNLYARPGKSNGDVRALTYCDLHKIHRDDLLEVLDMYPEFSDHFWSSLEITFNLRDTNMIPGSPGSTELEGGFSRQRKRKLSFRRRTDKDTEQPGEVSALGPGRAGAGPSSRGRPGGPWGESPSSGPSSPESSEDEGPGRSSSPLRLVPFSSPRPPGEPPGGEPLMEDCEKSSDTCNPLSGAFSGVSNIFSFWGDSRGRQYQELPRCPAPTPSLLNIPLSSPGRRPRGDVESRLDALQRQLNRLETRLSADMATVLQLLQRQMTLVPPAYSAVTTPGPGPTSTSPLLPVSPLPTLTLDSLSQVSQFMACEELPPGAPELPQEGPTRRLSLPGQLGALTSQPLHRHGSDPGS

[8] = Degradation half-life in human liver microsomes at 0.1 uM by LC-MS/MS analysis; assay type: ADME
[9] = AUC (0 to 24 hrs) in BALB/C mouse at 50 mg/kg, po; assay type: ADME, organism-based; set-up: time < 24 hr, dose 50 mg/kg, route oral; conditions: in vivo
Vero = assay: Cytotoxicity against African green monkey Vero cells after 48 hrs by MTT assay; assay type: cell-based; conditions: chlorocebus sabaeus
Mus musculus [10] = assay: Dose normalized AUC (0 to 5 hrs) in BALB/C mouse at 50 mg/kg, po; assay type: ADME, organism-based; conditions: in vivo
Plasmodium berghei [11] = assay: Antimalarial activity against GFP-transfected Plasmodium berghei ANKA infected in NMRI mouse assessed as reduction of parasitemia in blood at 50 mg/kg, po qd for 4 days by flow cytometry analysis; assay type: functional; set-up: scale not given: the % may be the effect or the level left
Procedure, shortened: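 In P. berghei-infected mice, compound was dissolved or suspended in a standard non-solubilizing HPMC suspension vehicle and given orally once daily for 4 days (4 × 50 mg/kg). Parasitemia reduction was expressed as % relative to untreated control mice. Mean survival time in days was also recorded.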

Plasmodium berghei [12] = assay: Antimalarial activity against GFP-transfected Plasmodium berghei ANKA infected in NMRI mouse assessed as mean survival time at 50 mg/kg, po qd for 4 days by flow cytometry analysis; assay type: functional
Procedure, shortened: (§2)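 P. berghei-infected mice dosed orally at 50 mg/kg once daily for 4 days. Compound was dissolved or suspended in a standard non-solubilizing HPMC suspension vehicle. Mice were watched for acute toxicity after dosing. Parasitemia reduction was calculated against untreated infected controls, and survival was recorded as mean survival time in days.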

Mus musculus [13] = assay: Acute toxicity in GFP-transfected Plasmodium berghei ANKA infected NMRI mouse at 50 mg/kg, po qd for 4 days; assay type: organism-based; conditions: in vivo, 96 h; procedure, shortened: as §2
[14] = Cmax in BALB/C mouse at 50 mg/kg, po; assay type: ADME, organism-based; set-up: dose 50 mg/kg, route oral; conditions: in vivo
[15] = Selectivity index ratio of IC50 for African green monkey Vero cells to IC50 for Plasmodium falciparum NF54; assay type: functional
[16] = Partition coefficient, log D of the compound at pH 7.4 by HPLC chromatographic method; assay type: physicochemical; conditions: octanol/water
Procedure, shortened: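 logD was estimated by HPLC-DAD-MS.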

IC50 (Plasmodium falciparum [1])	Structure (SMILES)	remaining at 0.5 h, 0.1 µM [2]	solubility [3]	solubility [4]	IC50 (Plasmodium falciparum [5])	further results
> 2150 nM	CN(C)CCCNc1nc(N2CCOCC2)nc2cc(-c3ccc(C(F)(F)F)cc3)sc12	92%	211 µg/mL (≈ 453 µM)	< 5 µg/mL		
678 nM	Nc1nc(NC2CCS(=O)(=O)CC2)c2sc(-c3ccc(C(F)(F)F)cc3)cc2n1					
936 nM	Nc1nc(NC2CNC2)c2sc(-c3ccc(C(F)(F)F)cc3)cc2n1					
95 nM	CNc1nc(N2CCNCC2)c2sc(-c3ccc(C(F)(F)F)cc3)cc2n1					
42 nM	CN(C)CCCNc1nc(NCc2ccccc2)nc2cc(-c3ccc(C(F)(F)F)cc3)sc12	100%	208 µg/mL (≈ 428 µM)	< 5 µg/mL		
100 nM	CN(C)CCCNc1nc(N(C)C)nc2cc(-c3ccc(C(F)(F)F)cc3)sc12	66%	212 µg/mL (≈ 501 µM)	168 µg/mL (≈ 397 µM)		
> 2480 nM	N#CC1CCN(c2nc(N)nc3cc(-c4ccc(C(F)(F)F)cc4)sc23)CC1					
1080 nM	CN(C)CCCNc1nc(Cl)nc2cc(-c3ccc(C(F)(F)F)cc3)sc12					
57 nM	CN(C)CCCNc1nc(N)nc2cc(-c3ccc(C(F)(F)F)cc3)sc12	94%	210 µg/mL (≈ 531 µM)	148 µg/mL (≈ 374 µM)		microsomal CLint at 0.1 µM [6]: 16.9 µL/min/mg; half-life at 0.1 µM [8]: 1.73 h
116 nM	CNc1nc(NC(C)(C)C)c2sc(-c3ccc(C(F)(F)F)cc3)cc2n1		1.6 µg/mL (≈ 4.21 µM)	< 1.6 µg/mL		microsomal CLint at 0.1 µM [6]: 14 µL/min/mg; half-life at 0.1 µM [8]: 2.07 h; chromatographic logD [16]: > 5.3
1460 nM	CS(=O)(=O)c1ccc(-c2nc(N3CCNCC3)nc3cc(-c4ccc(C(F)(F)F)cc4)sc23)cc1		174 µg/mL (≈ 336 µM)	< 5 µg/mL		
164 nM	CN(C)CCCNc1nc(N2CCNCC2)nc2cc(-c3ccc(C(F)(F)F)cc3)sc12		198 µg/mL (≈ 426 µM)	178 µg/mL (≈ 383 µM)		microsomal CLint at 0.1 µM [6]: < 17 µL/min/mg; half-life at 0.1 µM [8]: > 1.67 h
> 2380 nM	Nc1nc(N2CCC(F)(F)CC2)c2sc(-c3ccc(C(F)(F)F)cc3)cc2n1					
> 2210 nM	CNc1nc(-c2ccc(C(F)(F)F)cc2)c2sc(-c3ccc(C(F)(F)F)cc3)cc2n1					
168 nM	Nc1nc(NC2CCCCC2)c2sc(-c3ccc(C(F)(F)F)cc3)cc2n1					
1160 nM	CNc1nc(N)c2sc(-c3ccc(C(F)(F)F)cc3)cc2n1		> 100 µg/mL	3.1 µg/mL (≈ 9.56 µM)		chromatographic logD [16]: 3.4
43 nM	CNc1nc(NCCCN2CCOCC2)c2sc(-c3ccc(C(F)(F)F)cc3)cc2n1		196 µg/mL (≈ 434 µM)	96 µg/mL (≈ 213 µM)		microsomal CLint at 0.1 µM [6]: 72.4 µL/min/mg; half-life at 0.1 µM [8]: 0.398 h
> 2540 nM	Nc1nc(N2CCC(O)CC2)c2sc(-c3ccc(C(F)(F)F)cc3)cc2n1					
500 nM	CN(C)CCCNc1ncnc2cc(-c3ccc(C(F)(F)F)cc3)sc12	91%	209 µg/mL (≈ 549 µM)	205 µg/mL (≈ 539 µM)		
50 nM	CN1CCC(Nc2nc(N)nc3cc(-c4ccc(C(F)(F)F)cc4)sc23)CC1	95%	147 µg/mL (≈ 361 µM)	147 µg/mL (≈ 361 µM)		
451 nM	Nc1nc(NC2CCOCC2)c2sc(-c3ccc(C(F)(F)F)cc3)cc2n1	98%	< 5 µg/mL	< 5 µg/mL		IC50 [7]: 700 nM
36 nM	Nc1nc(NC2CCCNC2)c2sc(-c3ccc(C(F)(F)F)cc3)cc2n1 (centres undefined)	69%	125 µg/mL (≈ 318 µM)	125 µg/mL (≈ 318 µM)		

Structure (SMILES)	IC50 (Plasmodium falciparum [1])	remaining at 0.5 h, 0.1 µM [2]	solubility [3]	solubility [4]	IC50 (Plasmodium falciparum [5])	further results
Nc1nc(NC2CCNC2)c2sc(-c3ccc(C(F)(F)F)cc3)cc2n1 (centres undefined)	100 nM		155 µg/mL (≈ 409 µM)	155 µg/mL (≈ 409 µM)	116 nM	microsomal CLint at 0.1 µM [6]: < 11.6 µL/min/mg; IC50 [7]: 2400 nM; half-life at 0.1 µM [8]: > 2.5 h
CNc1nc(NCCN2CCNCC2)c2sc(-c3ccc(C(F)(F)F)cc3)cc2n1	34 nM	100%	203 µg/mL (≈ 465 µM)	115 µg/mL (≈ 263 µM)	37 nM	
CNc1nc(NCCCO)c2sc(-c3ccc(C(F)(F)F)cc3)cc2n1	111 nM				233 nM	
CNc1nc(NCCN2CCOCC2)c2sc(-c3ccc(C(F)(F)F)cc3)cc2n1	80 nM	51%	213 µg/mL (≈ 487 µM)	42 µg/mL (≈ 96 µM)	121 nM	
CNc1nc(Nc2cccc(C(N)=O)c2)c2sc(-c3ccc(C(F)(F)F)cc3)cc2n1	52 nM	83%	85 µg/mL (≈ 192 µM)	8 µg/mL (≈ 18 µM)	113 nM	
CNc1nc(NC2CCNCC2)c2sc(-c3ccc(C(F)(F)F)cc3)cc2n1	19 nM	84%	218 µg/mL (≈ 535 µM)	147 µg/mL (≈ 361 µM)	24 nM	AUC(0-t) at 24 h [9]: 25 µM·h; Activity (Vero): Non-toxic; AUC/dose (Mus musculus [10]): 4.24 min.ug/ml/(mg/kg); Activity (Plasmodium berghei [11]): 99.7%; MSD (Plasmodium berghei [12]): 12 days; Activity (Mus musculus [13]): Non-toxic; Cmax [14]: 2470 nM; Ratio IC50 [15]: >100
CNc1nc(NCCCN)c2sc(-c3ccc(C(F)(F)F)cc3)cc2n1	> 2610 nM				> 2610 nM	
CNc1nc(OCCCN(C)C)c2sc(-c3ccc(C(F)(F)F)cc3)cc2n1	1830 nM		174 µg/mL (≈ 424 µM)	174 µg/mL (≈ 424 µM)	> 2440 nM	
Nc1nc(NC2CCNCC2)c2sc(-c3ccc(C(F)(F)F)cc3)cc2n1	25 nM	100%	168 µg/mL (≈ 427 µM)	168 µg/mL (≈ 427 µM)	24 nM	microsomal CLint at 0.1 µM [6]: < 11.6 µL/min/mg; Activity (Plasmodium berghei [11]): 78%; half-life at 0.1 µM [8]: > 2.5 h; MSD (Plasmodium berghei [12]): 7 days; Activity (Mus musculus [13]): Non-toxic; chromatographic logD [16]: 2.4
CNc1nc(N2CCC(N)CC2)c2sc(-c3ccc(C(F)(F)F)cc3)cc2n1	42 nM	93%	> 200 µg/mL	17 µg/mL (≈ 41.7 µM)		AUC(0-t) at 24 h [9]: 78.2 µM·h; Activity (Vero): Non-toxic; AUC/dose (Mus musculus [10]): 7.63 min.ug/ml/(mg/kg); Activity (Plasmodium berghei [11]): 81%; MSD (Plasmodium berghei [12]): 7 days; Activity (Mus musculus [13]): Non-toxic; Cmax [14]: 3690 nM; Ratio IC50 [15]: >100
COc1nc(NCCCN(C)C)c2sc(-c3ccc(C(F)(F)F)cc3)cc2n1	1390 nM		214 µg/mL (≈ 521 µM)	< 5 µg/mL	1400 nM	microsomal CLint at 0.1 µM [6]: < 17 µL/min/mg; half-life at 0.1 µM [8]: > 1.67 h
C[C@H]1[C@H](OC(=O)CCC(=O)O)O[C@@H]2O[C@@]3(C)CC[C@H]4[C@H](C)CC[C@@H]1[C@@]24OO3 [ARTESUNATE]	4 nM				3 nM	
Nc1nc(N2CCC(N)CC2)c2sc(-c3ccc(C(F)(F)F)cc3)cc2n1	20 nM	100%	134 µg/mL (≈ 341 µM)	134 µg/mL (≈ 341 µM)	33 nM	AUC(0-t) at 24 h [9]: 21.6 µM·h; Activity (Vero): Non-toxic; AUC/dose (Mus musculus [10]): 2.63 min.ug/ml/(mg/kg); microsomal CLint at 0.1 µM [6]: < 11.6 µL/min/mg; IC50 [7]: 6100 nM; Activity (Plasmodium berghei [11]): 99.8%; half-life at 0.1 µM [8]: > 2.5 h; MSD (Plasmodium berghei [12]): 26 days; chromatographic logD [16]: 2.4; Cmax [14]: 1360 nM; Ratio IC50 [15]: >100
CNc1nc(NC2CCOCC2)c2sc(-c3ccc(C(F)(F)F)cc3)cc2n1	47 nM	100%	< 5 µg/mL	< 5 µg/mL	140 nM	
CNc1nc(NC2CC2)c2sc(-c3ccc(C(F)(F)F)cc3)cc2n1	137 nM		120 µg/mL (≈ 329 µM)	< 5 µg/mL	447 nM	microsomal CLint at 0.1 µM [6]: 25.2 µL/min/mg; half-life at 0.1 µM [8]: 1.15 h
CNc1nc(NCC(F)(F)F)c2sc(-c3ccc(C(F)(F)F)cc3)cc2n1	47 nM	75%	28 µg/mL (≈ 68.9 µM)	< 5 µg/mL	138 nM	IC50 [7]: > 33000 nM
